Measurements: ChEMBL document CHEMBL1125805, “Cholecystokinin antagonists: (R)-tryptophan-based hybrid antagonists of high affinity and selectivity for CCK-A receptors” (J Med Chem, 1991)
pIC50: −log10 of the molar value.

Assays:
[1] = biological target: T1, Cholecystokinin receptor type A (Cavia porcellus, UniProt Q63931); assay: Inhibition of [125I]Bolton-Hunter CCK-8 binding to cholecystokinin type A receptor in guinea pig pancreatic membranes.; format: cell membranes
T1 sequence (Q63931 whole entry): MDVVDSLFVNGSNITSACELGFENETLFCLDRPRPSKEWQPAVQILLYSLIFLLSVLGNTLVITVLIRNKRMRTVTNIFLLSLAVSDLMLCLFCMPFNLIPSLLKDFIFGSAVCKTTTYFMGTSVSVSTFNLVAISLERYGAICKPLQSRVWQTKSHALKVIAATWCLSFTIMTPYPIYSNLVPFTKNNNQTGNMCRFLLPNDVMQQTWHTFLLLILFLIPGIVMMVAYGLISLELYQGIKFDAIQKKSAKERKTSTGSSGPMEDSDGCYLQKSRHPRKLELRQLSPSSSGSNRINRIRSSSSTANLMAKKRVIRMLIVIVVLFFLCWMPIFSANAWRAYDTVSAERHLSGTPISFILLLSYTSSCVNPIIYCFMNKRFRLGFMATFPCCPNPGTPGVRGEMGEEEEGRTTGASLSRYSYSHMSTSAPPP

Cavia porcellus [2] = species: Cavia porcellus; assay: Inhibition of CCK-8-stimulated amylase release; format: functional
Cavia porcellus [3] = species: Cavia porcellus; assay: The compound was tested for the inhibition of CCK-8-stimulated amylase release; format: functional
Outline: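 Amylase release was stimulated with CCK-8 at 3 × 10⁻¹⁰ M as the reference concentration, following a published procedure. Inhibition by test compounds gave IC50 values.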

Row | SMILES | pIC50 [1] | pIC50 (Cavia porcellus [2]) | pIC50 (Cavia porcellus [3])
1 | CCCCCN(CCCCC)C(=O)[C@H](Cc1c[nH]c2ccccc12)NC(=O)c1cc2ccccc2[nH]1 | 6.28 | > 4.52 | –
2 | CCCCCN(CCCCC)C(=O)[C@@H](Cc1c[nH]c2ccccc12)NC(=O)c1ccc[nH]1 | – | < 4.00 | –
3 | CCCCCN(CCCCC)C(=O)C(Cc1c[nH]c2ccc(OCc3ccccc3)cc12)NC(=O)c1cnc2ccccc2c1 (configuration not stated) | – | > 4.00 | –
4 | CCCCCN(CCCCC)C(=O)[C@@H](Cc1c[nH]c2ccccc12)NC(=O)c1cc(O)c2cccc(O)c2n1 | – | 7.34 | –
5 | CCCCCN(CCCCC)C(=O)[C@@H](Cc1c[nH]c2ccccc12)NC(=O)c1ccc2cc(O)ccc2c1 | – | 4.00 | –
6 | CCCCCN(CCCCC)C(=O)[C@@H](Cc1c[nH]c2ccccc12)NC(=O)c1cc2ccccc2cn1 | 6.06 | > 4.00 | –
7 | CCOC(=O)CN(Cc1ccccc1)C(=O)[C@@H](Cc1c[nH]c2ccccc12)NC(=O)c1cnc2ccccc2c1 | 6.40 | – | –
8 | CCCCCN(CCCCC)C(=O)[C@H](Cc1c[nH]c2ccccc12)NC(=O)Nc1cccc(C)c1 | 5.82 | > 4.00 | –
9 | CCCCCN(CCCCC)C(=O)[C@@H](Cc1c[nH]c2ccccc12)NC(=O)Nc1cccc(C)c1 | 5.96 | < 4.52 | –
10 | CCCCCN(CCCCC)C(=O)[C@H](Cc1c[nH]c2ccccc12)NC(=O)c1cnc2ccccc2c1 | – | > 4.00 | –
11 | CCCCCN(CCCCC)C(=O)[C@@H](Cc1c[nH]c2ccccc12)NC(=O)c1cnc2ccccc2c1 | – | 7.37 | –
12 | CCCCCN(CCCCC)C(=O)[C@H](Cc1c[nH]c2ccccc12)NC(=O)c1ccc(Cl)c(Cl)c1 | 6.17 | < 4.52 | –
13 | CCCCCN(CCCCC)C(=O)[C@@H](Cc1c[nH]c2ccccc12)NC(=O)Nc1ccc(Cl)cc1 | 5.38 | – | –
14 | CCCCCN(CCCCC)C(=O)[C@@H](Cc1c[nH]c2ccccc12)NC(=O)c1cccnc1 | 4.84 | < 4.00 | –
15 | CCCCCN(CCCCC)C(=O)[C@H](Cc1c[nH]c2ccccc12)NC(=O)c1ccc(Cl)cc1 | 6.32 | > 4.52 | –
16 | CCCCCN(CCCCC)C(=O)[C@@H](Cc1c[nH]c2ccccc12)NC(=O)c1ccc2cccc(O)c2n1 | 6.41 | > 4.00 | –
17 | C[C@@H](NC(=O)[C@@H](Cc1c[nH]c2ccccc12)NC(=O)c1cnc2ccccc2c1)c1ccccc1 | 6.09 | – | < 5.00
18 | CCCCCN(CCCCC)C(=O)[C@@H](Cc1c[nH]c2ccccc12)NC(=O)c1c[nH]c2ccccc12 | 6.37 | > 5.00 | –
19 | CN(Cc1ccccc1)C(=O)[C@@H](Cc1c[nH]c2ccccc12)NC(=O)c1cnc2ccccc2c1 | 6.22 | – | –
20 | CCCCCN(CCCCC)C(=O)[C@@H](Cc1c(Sc2ccccc2[N+](=O)[O-])[nH]c2ccccc12)NC(=O)c1cnc2ccccc2c1 | – | > 4.00 | –
21 | CCCCCN(CCCCC)C(=O)[C@@H](Cc1c[nH]c2ccccc12)NC(=O)c1nccc2ccccc12 | – | < 4.00 | –
22 | CCCCCN(CCCCC)C(=O)[C@H](Cc1c[nH]c2ccccc12)NC(=O)Nc1ccc(C)cc1 | < 5.00 | – | –
23 | CCCCCN(CCCCC)C(=O)[C@H](Cc1c[nH]c2ccccc12)NC(=O)Nc1ccc(Cl)cc1 | < 5.00 | – | –
24 | CCCCCN(CCCCC)C(=O)[C@@H](Cc1c[nH]c2ccccc12)NC(=O)c1cccc2ccccc12 | 6.30 | > 4.52 | –
25 | CCCCCN(CCCCC)C(=O)[C@@H](Cc1c[nH]c2ccccc12)NC(=O)/C=C/c1cccnc1 | < 6.00 | > 4.00 | –
26 | CCCCCN(CCCCC)C(=O)[C@@H](Cc1c[nH]c2ccccc12)NC(=O)c1cc2ccccc2[nH]1 | – | 6.17 | –
27 | O=C(N[C@@H](Cc1c[nH]c2ccccc12)C(=O)O)c1ccc(Cl)cc1 [BENZOTRIPT] | < 4.00 | – | –

The remaining compounds from weak to strong by pIC50 [1], led by results:

Row | pIC50 [1] | SMILES | pIC50 (Cavia porcellus [2]) | pIC50 (Cavia porcellus [3])
28 | 6.43 | CCCCCN(CCCCC)C(=O)[C@@H](Cc1c[nH]c2ccccc12)NC(=O)c1ccc(Cl)cc1 | > 5.00 | –
29 | 6.62 | CCCCCN(CCCCC)C(=O)[C@@H](Cc1c[nH]c2ccccc12)NC(=O)c1ccc2ncccc2c1 | > 5.00 | –
30 | 6.72 | CCCCCN(CCCCC)C(=O)[C@@H](Cc1c[nH]c2ccccc12)NC(=O)c1ccc(Cl)c(Cl)c1 | 5.60 | –
31 | 6.74 | C[C@H](NC(=O)[C@@H](Cc1c[nH]c2ccccc12)NC(=O)c1cnc2ccccc2c1)c1ccccc1 | – | –
32 | 6.81 | CCCCCN(CCCCC)C(=O)[C@@H](Cc1c[nH]c2ccccc12)NC(=O)c1cc2cc(F)ccc2[nH]1 | > 4.00 | –
33 | 6.92 | CCCCCN(CCCCC)C(=O)[C@@H](Cc1c[nH]c2ccccc12)NC(=O)c1ccc2ccccc2n1 | 5.89 | –
34 | 7.29 | CCCCCN(CCCCC)C(=O)[C@@H](Cc1c[nH]c2ccccc12)NC(=O)c1cc(O)c2ccccc2n1 | 6.96 | –
35 | 7.32 | CCCCCN(CCCCC)C(=O)[C@H](Cc1c[nH]c2ccc(F)cc12)NC(=O)c1cnc2ccccc2c1 | < 4.00 | –
36 | 7.34 | CCCCCN(CCCCC)C(=O)[C@@H](CC1C(=O)Nc2ccccc21)NC(=O)c1cnc2ccccc2c1 (some centres not stated) | 7.21 | –
37 | 7.54 | CCCCCN(CCCCC)C(=O)[C@@H](Cc1c[nH]c2ccccc12)NC(=O)c1ccc2ccccc2c1 | 6.44 | –
38 | 7.96 | CCCCCN(CCCCC)C(=O)[C@@H](Cc1c[nH]c2ccc(O)cc12)NC(=O)c1cnc2ccccc2c1 | 7.57 | –
39 | 8.15 | CCCCCN(CCCCC)C(=O)[C@@H](CCC(=O)O)NC(=O)c1cc(O)c2cccc(O)c2n1 | 6.97 | –
